{"source": "ChEMBL document CHEMBL1125212", "about": "“Dual-action cephalosporins: cephalosporin 3'-quinolone carbamates” (J Med Chem, 1991)", "key": {"Proteus vulgaris": {"test_system": "Proteus vulgaris", "experiment": "The compound was tested in vitro for minimum inhibitory concentration against Proteus vulgaris 1028 BC", "format": "functional", "summary_of_the_method": "(§1)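 Proteus MICs by agar dilution on Mueller-Hinton medium containing 3% agar. Serial 2-fold dilutions gave final 128 to 0.0156 μg/mL (further to 0.000977 μg/mL). Inoculum was overnight broth diluted 100-fold, about 3×10^4 CFU/spot. Plates read after overnight incubation at 36 °C.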"}, "Escherichia coli [1]": {"test_system": "Escherichia coli", "experiment": "The compound was evaluated for the inhibition of [14C]- Pen G binding to Escherichia coli UB1005 penicillin-binding protein 3 60 kDa.", "summary_of_the_method": "(§2)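 Membranes from sonicated E. coli UB1005 were solubilized. Binding to penicillin-binding proteins was measured as inhibition of [14C]penicillin G binding.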"}, "Escherichia coli [2]": {"test_system": "Escherichia coli", "experiment": "Minimum inhibitory concentration required to inhibit the activity of Escherichia coli ATCC 25922", "format": "functional", "summary_of_the_method": "(§3)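 Agar dilution on Mueller-Hinton agar using 2-fold serial dilutions, giving final 128 to 0.0156 μg/mL (extended to 0.000977 μg/mL where needed). Inoculum was overnight broth culture diluted 100-fold, about 3×10^4 CFU/spot, applied by replicator. MIC read after overnight incubation at 36 °C.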"}, "Escherichia coli [3]": {"test_system": "Escherichia coli", "experiment": "Inhibitory activity on replicative DNA biosynthesis in Escherichia coli H560 (permeabilised cells)", "format": "functional, organism-based", "summary_of_the_method": "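E. coli H560 cells permeabilized with toluene. ATP-dependent incorporation of [3H]thymidine into trichloroacetic acid-insoluble material was measured. IC50 taken as the concentration giving 50% inhibition.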"}, "Escherichia coli [4]": {"test_system": "Escherichia coli", "experiment": "The compound was evaluated for the inhibition of [14C]- Pen G binding to Escherichia coli UB1005 penicillin-binding protein 1a 90 kDa.", "summary_of_the_method": "as §2"}, "Pseudomonas aeruginosa [5]": {"test_system": "Pseudomonas aeruginosa", "experiment": "The compound was tested in vitro for minimum inhibitory concentration against Pseudomonas aeruginosa 8780", "format": "functional", "summary_of_the_method": "as §3"}, "Escherichia coli [6]": {"test_system": "Escherichia coli", "experiment": "The compound was evaluated for the inhibition of [14C]- Pen G binding to Escherichia coli UB1005 penicillin-binding protein 2 66 kDa.", "summary_of_the_method": "as §2"}, "Escherichia coli [7]": {"test_system": "Escherichia coli", "experiment": "The compound was tested in vitro for minimum inhibitory concentration against Escherichia coli TEM-1", "format": "functional", "summary_of_the_method": "as §3"}, "Staphylococcus aureus [8]": {"test_system": "Staphylococcus aureus", "experiment": "The compound was tested in vitro for minimum inhibitory concentration against Staphylococcus aureus 67-0", "format": "functional", "summary_of_the_method": "as §3"}, "Mus musculus [9]": {"species": "Mus musculus", "experiment": "Effective dose against mouse infected with Pseudomonas aeruginosa 8780 (LDs-240)", "format": "functional", "summary_of_the_method": "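CD1 Swiss albino mice (18-20 g) infected intraperitoneally with 0.5 mL of diluted bacterial suspension. Challenge expressed as a multiple of LD50. Drug given subcutaneously at the dorsal neck base within 5 min of infection (1.0 mL), with a second treatment 3 h after infection. Dose range 250 to 0.05 mg/kg. Six mice per group. ED50 by the Reed-Muench method.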"}, "Mus musculus [10]": {"species": "Mus musculus", "experiment": "Effective dose against mouse infected with Streptococcus pneumoniae 6301(LDs-5623)", "format": "functional", "summary_of_the_method": "(§4)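 Mouse protection test in CD1 Swiss albino mice (18-20 g) given an intraperitoneal challenge (0.5 mL of diluted culture), expressed as a multiple of LD50. A single subcutaneous dose of 1.0 mL test solution was given at the dorsal neck base within 5 min of infection. Dose range 250 to 0.05 mg/kg. Six mice per group. ED50 (protective dose) by Reed-Muench.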"}, "Escherichia coli [11]": {"test_system": "Escherichia coli", "experiment": "Minimum inhibitory concentration for inhibition of [14C]- Pen G binding to Escherichia coli UB1005", "format": "functional", "summary_of_the_method": "as §2"}, "Proteus mirabilis": {"test_system": "Proteus mirabilis", "experiment": "The compound was tested in vitro for minimum inhibitory concentration against Proteus mirabilis 90", "format": "functional", "summary_of_the_method": "as §1"}, "Streptococcus pneumoniae": {"test_system": "Streptococcus pneumoniae", "experiment": "The compound was tested in vitro for minimum inhibitory concentration against Streptococcus pneumoniae 6301", "format": "functional", "summary_of_the_method": "(§5)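 Streptococci tested by agar dilution on brain heart infusion agar with 20 units/mL bovine liver catalase. Final drug range 128 to 0.0156 μg/mL by 2-fold steps, extended to 0.000977 μg/mL when required. Inoculum about 3×10^4 CFU/spot from overnight broth diluted 100-fold. MIC after overnight incubation at 36 °C.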"}, "Citrobacter freundii": {"test_system": "Citrobacter freundii", "experiment": "The compound was tested in vitro for minimum inhibitory concentration against Citrobacter Freundii BS-16", "format": "functional", "summary_of_the_method": "as §3"}, "Micrococcus luteus": {"test_system": "Micrococcus luteus", "experiment": "The compound was tested in vitro for minimum inhibitory concentration against Micrococcus luteus ATCC 9341", "format": "functional", "summary_of_the_method": "as §3"}, "Escherichia coli [12]": {"test_system": "Escherichia coli", "experiment": "The compound was tested in vitro for minimum inhibitory concentration against Escherichia coli ATCC 25922", "format": "functional", "summary_of_the_method": "as §3"}, "Enterococcus faecalis": {"test_system": "Enterococcus faecalis", "experiment": "The compound was tested in vitro for minimum inhibitory concentration against Enterococcus faecalis ATCC 29212", "format": "functional", "summary_of_the_method": "as §3"}, "Staphylococcus aureus [13]": {"test_system": "Staphylococcus aureus", "experiment": "The compound was tested in vitro for minimum inhibitory concentration against Staphylococcus aureus smith", "format": "functional", "summary_of_the_method": "as §3"}, "Pseudomonas aeruginosa [14]": {"test_system": "Pseudomonas aeruginosa", "experiment": "The compound was tested in vitro for minimum inhibitory concentration against Pseudomonas aeruginosa 18S/H", "format": "functional", "summary_of_the_method": "as §3"}, "Streptococcus pyogenes": {"test_system": "Streptococcus pyogenes", "experiment": "The compound was tested in vitro for minimum inhibitory concentration against Streptococcus pyogenes", "format": "functional", "summary_of_the_method": "as §5"}, "Klebsiella pneumoniae": {"test_system": "Klebsiella pneumoniae", "experiment": "The compound was tested in vitro for minimum inhibitory concentration against Klebsiella pneumoniae A", "format": "functional", "summary_of_the_method": "as §3"}, "Serratia marcescens": {"test_system": "Serratia marcescens", "experiment": "The compound was tested in vitro for minimum inhibitory concentration against Serratia marcescens 1071", "format": "functional", "summary_of_the_method": "as §3"}, "Escherichia coli [15]": {"test_system": "Escherichia coli", "experiment": "The compound was evaluated for the inhibition of [14C]- Pen G binding to Escherichia coli UB1005 penicillin-binding protein 1b 90 kDa.", "summary_of_the_method": "as §2"}, "Escherichia coli [16]": {"test_system": "Escherichia coli", "experiment": "Minimum inhibitory concentration required to inhibit the activity of Escherichia coli UB1005", "format": "functional", "summary_of_the_method": "as §3"}, "Escherichia coli [17]": {"test_system": "Escherichia coli", "experiment": "The compound was tested in vitro for minimum inhibitory concentration against Escherichia coli 257", "format": "functional", "summary_of_the_method": "as §3"}, "Staphylococcus aureus [18]": {"test_system": "Staphylococcus aureus", "experiment": "The compound was tested in vitro for minimum inhibitory concentration against Staphylococcus aureus 753", "format": "functional", "summary_of_the_method": "as §3"}, "Mus musculus [19]": {"species": "Mus musculus", "experiment": "Effective dose against mouse infected with Staphylococcus aureus 753 (MR) (LDs-6)", "format": "functional", "summary_of_the_method": "as §4"}, "Enterobacter cloacae": {"test_system": "Enterobacter cloacae", "experiment": "The compound was tested in vitro for minimum inhibitory concentration against Enterobacter cloacae P99", "format": "functional"}, "Escherichia coli [20]": {"test_system": "Escherichia coli", "experiment": "The compound was evaluated for the inhibition of [14C]- Pen G binding to Escherichia coli UB1005 PBP1a 90 kDa.", "format": "functional", "summary_of_the_method": "(§6)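 Penicillin-binding protein assay using solubilized membranes from sonicated E. coli UB1005. Binding was read as inhibition of [14C]penicillin G binding to the PBPs.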"}, "Escherichia coli [21]": {"test_system": "Escherichia coli", "experiment": "Minimum inhibitory concentration for inhibition of [14C]- Pen G binding to Escherichia coli UB1005.", "format": "functional", "summary_of_the_method": "as §6"}, "Escherichia coli [22]": {"test_system": "Escherichia coli", "experiment": "The compound was evaluated for the inhibition of [14C]- Pen G binding to Escherichia coli UB1005 PBP2 66 kDa.", "format": "functional", "summary_of_the_method": "as §6"}, "Escherichia coli [23]": {"test_system": "Escherichia coli", "experiment": "The compound was evaluated for the inhibition of [14C]- Pen G binding to Escherichia coli UB1005 PBP3 60 kDa.", "format": "functional", "summary_of_the_method": "as §6"}, "Escherichia coli [24]": {"test_system": "Escherichia coli", "experiment": "The compound was evaluated for the inhibition of [14C]- Pen G binding to Escherichia coli UB1005 PBP1b 90 kDa.", "format": "functional", "summary_of_the_method": "as §6"}}, "data": [{"molecule": "CO/N=C(\\C(=O)N[C@@H]1C(=O)N2C(C(=O)O)=C(COC(=O)N3CCN(c4cc5c(cc4F)c(=O)c(C(=O)O)cn5C4CC4)CC3)CS[C@H]12)c1csc(N)n1", "values": [{"measurement": "MIC", "setting": "Proteus vulgaris", "result": 0.063, "unit": "µg/mL"}, {"measurement": "Inhibitory concentration", "setting": "Escherichia coli [1]", "result": 0.5, "unit": "µg/mL"}, {"measurement": "MIC", "setting": "Escherichia coli [2]", "result": 0.03, "unit": "µg/mL"}, {"measurement": "IC50", "setting": "Escherichia coli [3]", "result": 0.9, "unit": "µg/mL"}, {"measurement": "Inhibitory concentration", "setting": "Escherichia coli [4]", "result": 100, "unit": "µg/mL"}, {"measurement": "MIC", "setting": "Pseudomonas aeruginosa [5]", "result": 1, "unit": "µg/mL"}, {"measurement": "Inhibitory concentration", "setting": "Escherichia coli [6]", "result": "> 100", "unit": "µg/mL"}, {"measurement": "MIC", "setting": "Escherichia coli [7]", "result": 0.063, "unit": "µg/mL"}, {"measurement": "MIC", "setting": "Staphylococcus aureus [8]", "result": 2, "unit": "µg/mL"}, {"measurement": "ED50", "setting": "Mus musculus [9]", "result": 33, "unit": "mg/kg"}, {"measurement": "ED50", "setting": "Mus musculus [10]", "result": 10, "unit": "mg/kg"}, {"measurement": "MIC", "setting": "Escherichia coli [11]", "result": 0.5, "unit": "µg/mL"}, {"measurement": "MIC", "setting": "Proteus mirabilis", "result": 0.063, "unit": "µg/mL"}, {"measurement": "MIC", "setting": "Streptococcus pneumoniae", "result": "< 0.016", "unit": "µg/mL"}, {"measurement": "MIC", "setting": "Citrobacter freundii", "result": 0.125, "unit": "µg/mL"}, {"measurement": "MIC", "setting": "Micrococcus luteus", "result": 0.031, "unit": "µg/mL"}, {"measurement": "MIC", "setting": "Escherichia coli [12]", "result": 0.031, "unit": "µg/mL"}, {"measurement": "MIC", "setting": "Enterococcus faecalis", "result": 0.25, "unit": "µg/mL"}, {"measurement": "MIC", "setting": "Staphylococcus aureus [13]", "result": 0.5, "unit": "µg/mL"}, {"measurement": "MIC", "setting": "Pseudomonas aeruginosa [14]", "result": 1, "unit": "µg/mL"}, {"measurement": "MIC", "setting": "Streptococcus pyogenes", "result": "< 0.016", "unit": "µg/mL"}, {"measurement": "MIC", "setting": "Klebsiella pneumoniae", "result": 0.125, "unit": "µg/mL"}, {"measurement": "MIC", "setting": "Serratia marcescens", "result": 0.25, "unit": "µg/mL"}, {"measurement": "Inhibitory concentration", "setting": "Escherichia coli [15]", "result": 30, "unit": "µg/mL"}, {"measurement": "MIC", "setting": "Escherichia coli [16]", "result": 0.5, "unit": "µg/mL"}, {"measurement": "MIC", "setting": "Escherichia coli [17]", "result": 0.031, "unit": "µg/mL"}, {"measurement": "MIC", "setting": "Staphylococcus aureus [18]", "result": 2, "unit": "µg/mL"}, {"measurement": "ED50", "setting": "Mus musculus [19]", "result": 28, "unit": "mg/kg"}, {"measurement": "MIC", "setting": "Enterobacter cloacae", "result": "< 0.016", "unit": "µg/mL"}]}, {"molecule": "CC(C)(O/N=C(\\C(=O)N[C@@H]1C(=O)N2C(C(=O)[O-])=C(C[n+]3ccccc3)CS[C@H]12)c1csc(N)n1)C(=O)O", "note": "[CEFTAZIDIME]", "values": [{"measurement": "Inhibitory concentration", "setting": "Escherichia coli [20]", "result": 10, "unit": "µg/mL"}, {"measurement": "MIC", "setting": "Escherichia coli [21]", "result": 0.1, "unit": "µg/mL"}, {"measurement": "Inhibitory concentration", "setting": "Escherichia coli [22]", "result": "> 100", "unit": "µg/mL"}, {"measurement": "Inhibitory concentration", "setting": "Escherichia coli [23]", "result": 0.5, "unit": "µg/mL"}, {"measurement": "Inhibitory concentration", "setting": "Escherichia coli [24]", "result": 10, "unit": "µg/mL"}]}]}
